Test results as given in ChEMBL document CHEMBL1124929, “Indolo[2,1-a]isoquinolines. Syntheses, steroid hormone receptor binding affinities, and cytostatic activity” (1990).

Columns and labels:
[1] = target: T1, Estrogen receptor (Mus musculus) (UniProt O08537+P19785); assay: (§1) Estrogenic activity in uterotrophic assay in immature mice at 10.0 ug subcutaneous dose; assay type: functional
Method in brief: (§2)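 Immature female NMRI mice, 20 days old, in groups of 6-10, were dosed sc once daily for three consecutive days. Compounds were given in PEG/0.9% saline 1:1; vehicle controls were included. Animals were killed 24 h after the last dose. Uteri were fixed in Bouin solution and the effect was taken as uterine dry weight (mg)/body weight (g) ×100, given as mean ± SD.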

MCF7 [2] = assay: Effect on hormone-dependent MCF-7 human breast cancer cell proliferation at 5x10E-6M; assay type: functional
Method in brief: (§3)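 Cells were plated at about 2 × 10⁴ per well in six-well dishes. MCF-7 cells were grown in modified improved MEM with 5% NCS, switched to charcoal-treated NCS two weeks before the test, and exposed for 5 days with a re-dose on day 4. MDA-MB 231 cells were grown in McCoy 5a with 10% NCS and exposed for 2 days. Compounds were given 1 day after plating in 0.1% DMSO, with DMSO-matched controls. Read-out was cell number as % T/C, mean of three experiments with six dishes.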

MCF7 [3] = assay: Effect on [3H]thymidine incorporation into MCF-7 human breast cancer cells at 1x10E-5 M; assay type: functional
Method in brief: (§4)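 Cells were seeded at ~2 × 10⁴ per well, treated from the next day in 0.1% DMSO, with DMSO controls. MCF-7 cells were held in charcoal-stripped NCS for 2 weeks, treated for 5 days and re-dosed on day 4. MDA-MB 231 cells were grown in McCoy 5a/10% NCS and treated for 2 days. At the end, 1 µCi [³H]thymidine per well was added for 2 h. Result is % T/C, mean of three experiments × six dishes.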

[4] = target: T1, Estrogen receptor (Mus musculus); assay: Inhibition of 0.4 ug estrone-stimulated uterine growth in mice at 2 ug subcutaneous dose; assay type: functional
Method in brief: (§5)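 Immature 20-day-old female NMRI mice received sc injections on three consecutive days. Each injection held 0.4 µg estrone plus the compound in PEG/saline 1:1. […] Significance was tested by Mann-Whitney U test.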

[5] = target: T1, Estrogen receptor (Mus musculus); assay: as §1; assay type: functional; method in brief: as §2; remark: listed apart in the source
[6] = target: T2, Androgen receptor (Mus musculus) (UniProt P19091); assay: Relative effect on seminal vesicle weight in adult and castrated mice at 10 ug dose; assay type: functional, tissue-based
T2 sequence (whole entry): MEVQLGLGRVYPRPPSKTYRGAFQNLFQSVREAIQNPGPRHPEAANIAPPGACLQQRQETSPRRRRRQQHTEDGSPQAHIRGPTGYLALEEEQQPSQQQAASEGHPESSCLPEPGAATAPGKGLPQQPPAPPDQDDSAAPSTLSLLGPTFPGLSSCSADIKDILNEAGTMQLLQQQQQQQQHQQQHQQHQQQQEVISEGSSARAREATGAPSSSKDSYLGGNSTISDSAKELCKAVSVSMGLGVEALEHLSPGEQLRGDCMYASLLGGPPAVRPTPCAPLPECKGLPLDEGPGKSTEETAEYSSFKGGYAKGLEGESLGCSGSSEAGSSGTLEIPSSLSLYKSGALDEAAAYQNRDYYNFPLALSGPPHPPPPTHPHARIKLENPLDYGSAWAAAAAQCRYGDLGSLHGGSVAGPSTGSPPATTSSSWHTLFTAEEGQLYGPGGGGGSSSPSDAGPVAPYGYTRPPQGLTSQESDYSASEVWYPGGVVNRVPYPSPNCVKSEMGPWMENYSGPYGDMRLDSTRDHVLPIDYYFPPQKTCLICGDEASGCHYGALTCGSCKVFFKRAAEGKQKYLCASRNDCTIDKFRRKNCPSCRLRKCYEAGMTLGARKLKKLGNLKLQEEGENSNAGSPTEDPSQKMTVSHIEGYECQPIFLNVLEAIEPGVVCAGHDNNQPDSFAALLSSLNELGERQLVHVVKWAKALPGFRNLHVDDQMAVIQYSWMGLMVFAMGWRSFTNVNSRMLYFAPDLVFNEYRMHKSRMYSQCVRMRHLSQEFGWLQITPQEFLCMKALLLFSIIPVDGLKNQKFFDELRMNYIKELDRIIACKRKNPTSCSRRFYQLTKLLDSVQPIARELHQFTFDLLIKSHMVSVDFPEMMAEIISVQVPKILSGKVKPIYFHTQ
Method in brief: (§6)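 Adult male mice, 23–25 g, six per group, were used intact or castrated via the scrotal route under ether 5 days before the test. Castrates received 0.3 mg testosterone propionate daily. Compounds were injected daily in olive oil for nine days. Seminal vesicles were taken 24 h later, fixed in Bouin solution, dried overnight at 100 °C and weighed. Result is organ mg/body g ×100; % inhibition = [1 − treated/control] × 100.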

[7] = target: T2, Androgen receptor (Mus musculus); assay: Relative effect on seminal vesicle weight in adult and castrated mice supplemented with 0.3 mg TP at 1000 ug dose; assay type: functional, tissue-based; method in brief: as §6
[8] = target: T2, Androgen receptor (Mus musculus); assay: Inhibition of seminal vesicle weight in intact mice at 100 ug
MCF7 [9] = assay: Effect on [3H]thymidine incorporation into MCF-7 human breast cancer cells at 5x10E-6M; assay type: functional; method in brief: as §4
MCF7 [10] = assay: Effect on hormone-dependent MCF-7 human breast cancer cell proliferation at 1x10E-6M; assay type: functional; method in brief: as §3
[11] = target: T1, Estrogen receptor (Mus musculus); assay: Estrogenic activity in uterotrophic assay in immature mice at 50.0 ug subcutaneous dose; assay type: functional; method in brief: as §2
MDA-MB-231 [12] = assay: Cytostatic effect on hormone-independent MDA-MB 231 human breast cancer cell proliferation at 1x10E-5 M; assay type: functional; method in brief: as §3
[13] = target: T1, Estrogen receptor (Mus musculus); assay: Estrogenic activity in uterotrophic assay in immature mice at 250 ug subcutaneous dose; assay type: functional; method in brief: as §2
[14] = target: T1, Estrogen receptor (Mus musculus); assay: Inhibition of 0.4 ug estrone-stimulated uterine growth in mice at 250 ug subcutaneous dose; assay type: functional; method in brief: as §5
[15] = target: T2, Androgen receptor (Mus musculus); assay: Relative effect on seminal vesicle weight in adult and castrated mice at 1000 ug dose; assay type: functional, tissue-based; method in brief: as §6
[16] = target: T2, Androgen receptor (Mus musculus); assay: Inhibition of testosterone-stimulated seminal vesicle growth in castrated mice supplemented with 0.3 mg of TP at 1000.0 ug; assay type: functional; method in brief: as §6
MDA-MB-231 [17] = assay: Effect on [3H]-thymidine incorporation into MDA-MB 231 human breast cancer cells at 1x10E-6M; assay type: functional; method in brief: as §4
MCF7 [18] = assay: Effect on hormone-dependent MCF-7 human breast cancer cell proliferation at 1x10E-7M; assay type: functional; method in brief: as §3
MDA-MB-231 [19] = assay: Effect on [3H]thymidine incorporation into MDA-MB 231 human breast cancer cells at 1x10E-5 M; assay type: functional; method in brief: as §4
MCF7 [20] = assay: Effect on [3H]thymidine incorporation into MCF-7 human breast cancer cells at 1x10E-7M; assay type: functional; method in brief: as §4
[21] = target: Estrogen receptor (Bos taurus) (UniProt Q9XSB5+P49884); assay: Relative binding affinity(RBA) for 50% displacement of [3H]-estradiol from Estrogen receptor compared to 17-beta-estradiol; assay type: protein assay
Method in brief: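 Receptor source was calf uterine cytosol (105000g supernatant, 3 mg/mL protein in assay). Buffers were Tris/EDTA pH 7.4, with NaN₃ for ER, molybdate/glycerol for AR, and sucrose for PR. Tracers were 1 nM [³H]estradiol, [³H]mibolerone or [³H]Org 2058. Incubation was at 0–4 °C for 16 h (ER) or 2 h (AR, PR), with 4–6 competitor concentrations. Nonspecific binding used 2 µM of the unlabeled hormone. Separation was by dextran-coated charcoal. RBA is the ratio of IC50 values for hormone and compound ×100, mean of two triplicate experiments.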

T1 sequence (O08537 whole entry, looked up): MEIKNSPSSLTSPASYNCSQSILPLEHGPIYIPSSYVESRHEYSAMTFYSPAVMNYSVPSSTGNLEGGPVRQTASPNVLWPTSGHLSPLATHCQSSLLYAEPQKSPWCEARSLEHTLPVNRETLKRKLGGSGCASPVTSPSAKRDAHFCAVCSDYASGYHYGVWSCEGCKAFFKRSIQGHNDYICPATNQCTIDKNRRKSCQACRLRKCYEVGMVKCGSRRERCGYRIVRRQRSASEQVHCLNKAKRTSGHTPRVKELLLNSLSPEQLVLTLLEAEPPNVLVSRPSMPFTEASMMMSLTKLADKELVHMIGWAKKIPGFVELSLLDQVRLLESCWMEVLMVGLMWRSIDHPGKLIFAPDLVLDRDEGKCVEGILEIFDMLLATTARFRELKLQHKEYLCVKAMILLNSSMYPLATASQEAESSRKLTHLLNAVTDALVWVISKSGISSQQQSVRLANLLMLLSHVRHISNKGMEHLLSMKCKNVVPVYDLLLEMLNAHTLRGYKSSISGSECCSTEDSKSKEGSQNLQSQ
T1 sequence (P19785 whole entry, looked up): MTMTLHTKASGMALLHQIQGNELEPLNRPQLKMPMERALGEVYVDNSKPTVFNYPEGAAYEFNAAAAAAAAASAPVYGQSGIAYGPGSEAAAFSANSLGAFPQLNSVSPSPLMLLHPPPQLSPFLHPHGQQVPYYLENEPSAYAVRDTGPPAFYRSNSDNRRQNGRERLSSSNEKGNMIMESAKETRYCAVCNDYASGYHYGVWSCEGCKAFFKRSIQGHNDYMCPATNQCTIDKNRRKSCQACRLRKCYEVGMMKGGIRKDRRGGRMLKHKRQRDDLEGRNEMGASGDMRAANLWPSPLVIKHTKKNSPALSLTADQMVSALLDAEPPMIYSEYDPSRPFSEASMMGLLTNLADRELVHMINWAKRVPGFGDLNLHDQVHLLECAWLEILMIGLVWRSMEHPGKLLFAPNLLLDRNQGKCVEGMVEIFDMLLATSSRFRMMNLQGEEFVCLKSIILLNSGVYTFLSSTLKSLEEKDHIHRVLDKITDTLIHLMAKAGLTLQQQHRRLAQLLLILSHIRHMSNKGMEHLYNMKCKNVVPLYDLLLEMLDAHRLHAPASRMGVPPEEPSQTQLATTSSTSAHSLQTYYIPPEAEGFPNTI

Effect [1]: 25.5
inhibition [4]: 7.2%
Effect [5]: 51
Relative seminal vesicle weight [6]: 132
Relative seminal vesicle weight [7]: 187
inhibition [8]: 67%
Effect [11]: 35.8
Effect [13]: 42.6
inhibition [14]: 34.1%
Relative seminal vesicle weight [15]: 38.3
inhibition [16]: 17%
RBA [21]: 17
SMILES: CCC1Cc2cc(OC(C)=O)ccc2-c2cc3cc(OC(C)=O)ccc3n21 (stereo unspecified)
T/C (MCF7 [2]): 10%
T/C (MCF7 [3]): 2%
T/C (MCF7 [9]): 4%
T/C (MCF7 [10]): 45%
T/C (MDA-MB-231 [12]): 4%
T/C (MDA-MB-231 [17]): 45%
T/C (MCF7 [18]): 80%
T/C (MDA-MB-231 [19]): 4%
T/C (MCF7 [20]): 63%
